The list is not random: actives were taken first. Their share in the collection is about 3.1%.
OX1R antag-1: antagonists of human orexin 1 receptor | inhibition, % at 5 µM | AID 434989 | hit rate 0.43% among 330,000 | CHO/OX1R cells, Fluo-8 calcium fluorescence, orexin A;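 active means inhibition above its plate's threshold, mean inhibition of all tested compounds on the plate plus 3 SD, cut at about 37% in these data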
Target sequence (O43613 whole entry, looked up): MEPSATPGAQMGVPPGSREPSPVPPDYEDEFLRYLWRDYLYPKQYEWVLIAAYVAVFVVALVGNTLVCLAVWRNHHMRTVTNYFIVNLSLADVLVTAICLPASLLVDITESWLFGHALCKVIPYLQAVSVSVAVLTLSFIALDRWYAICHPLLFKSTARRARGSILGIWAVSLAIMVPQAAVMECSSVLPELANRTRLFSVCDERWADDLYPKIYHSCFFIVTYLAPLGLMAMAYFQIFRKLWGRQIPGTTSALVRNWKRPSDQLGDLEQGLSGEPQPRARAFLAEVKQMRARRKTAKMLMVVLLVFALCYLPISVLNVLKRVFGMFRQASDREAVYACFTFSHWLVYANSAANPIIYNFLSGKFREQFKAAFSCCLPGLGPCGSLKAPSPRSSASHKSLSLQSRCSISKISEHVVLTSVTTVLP
CHO parental Ca: counter-screen: ATP calcium response change in parental CHO cells. parental CHO-K1, ATP-induced calcium, Fluo-8 fluorescence. inhibition, % at 5.6 µM. hit rate 0.63% among 330,000;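 active means inhibition above that plate's mean sample inhibition plus 3 SD, cut at about 26% in these data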
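material = parental CHO cells | also added = ATP as calcium-mobilizing challenge | dosing = single point at 5.6 µM | detection = intracellular calcium via Fluo-8 no-wash fluorescent dye | read-out = % inhibition | benchmarks = low control ATP plus DMSO, high control DMSO only | repeats = one well per compound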
GalR3 antag: antagonists of human GalR3; O60755; HEK293 GalR3-CNG cAMP membrane potential fluorescence; galR3 body fused to GalR1 C-terminus; inhibition, % at 3 µM; hit rate 0.44% among 360,000;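 active means inhibition above the screen-wide average plus 3 SD, cut at about 13% in these data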;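 further: forskolin and galanin both at EC90 stimulate the cells; cAMP rise reported by CNG channel membrane potential dye signal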
OX1R antag-2: blocks the human orexin 1 receptor | OX1R-expressing cells, FRET antagonist read-out | inhibition, % at 6.6 µM | hit rate 1.8% among 330,000 | AID 485270; in the data active means inhibition mostly above about 38%, no sharp cut-off; inactive means mostly below about 40%
GPR7 antag: antagonists of human GPR7 (neuropeptides B/W receptor 1) | P48145 | hit rate 1.1% among 290,000 | GPR7-expressing cells, fluorescence antagonist assay | inhibition, % at 4.4 µM | AID 1861; in the data active means inhibition above about 16%, passing the limit was not always enough;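 further: cells stimulated with the agonist NPW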
Target sequence (P48145 whole entry, looked up): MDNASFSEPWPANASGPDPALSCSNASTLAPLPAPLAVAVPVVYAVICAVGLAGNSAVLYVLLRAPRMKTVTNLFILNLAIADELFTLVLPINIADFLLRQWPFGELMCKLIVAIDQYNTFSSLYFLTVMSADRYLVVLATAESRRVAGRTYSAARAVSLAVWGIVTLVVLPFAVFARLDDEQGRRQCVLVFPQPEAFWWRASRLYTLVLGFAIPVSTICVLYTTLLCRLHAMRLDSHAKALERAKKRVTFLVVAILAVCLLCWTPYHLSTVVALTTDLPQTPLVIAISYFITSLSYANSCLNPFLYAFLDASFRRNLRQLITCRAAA
Large screens that a line does not name were inactive.

CC(Cc1ccc(O)c(O)c1)C(C)Cc1ccc(O)c(O)c1 (centres undefined)	CHO parental Ca 34 (no result: GalR3 antag, GPR7 antag)
CC1(C)CC(NCCN2CCN(C3=CC(=C(C#N)C#N)CC(C)(C)C3)CC2)=CC(=C(C#N)C#N)C1	none
COc1ccccc1Cc1c(-c2ccc(OC)c(OC)c2)nc2ccc(Cl)cn12	none (no result: OX1R antag-1, CHO parental Ca, OX1R antag-2, GPR7 antag)
O=S1(=O)N[C@@H](Cc2ccccc2)COc2cc(NC3CC3)ccc21	none (no result: OX1R antag-1, CHO parental Ca, OX1R antag-2, GPR7 antag)
C/C(CC(=O)Nc1ccc([N+](=O)[O-])cc1)=N\NC(=O)c1ccccc1[N+](=O)[O-]	CHO parental Ca 32.0
O=C(c1cc(O)c(O)c([N+](=O)[O-])c1)c1ccccc1F	OX1R antag-2 38.8 (no result: GalR3 antag, GPR7 antag)
NS(=O)(=O)c1ccc(CCNC(=O)COC(=O)c2ccc([N+](=O)[O-])o2)cc1	OX1R antag-2 43.7 (no result: GPR7 antag)
Cc1ccc(Cn2nnc3c(=O)n(CC(=O)OCc4ccccc4)cnc32)cc1	CHO parental Ca 31
O=C(c1ccc([N+](=O)[O-])o1)N1CCN(Cc2ccccc2)CC1	OX1R antag-2 30
CC1(C(=O)NS(=O)(=O)c2ccc(C#N)cc2)CCN1C(=O)CC1CCCCC1 (centres undefined)	none (no result: OX1R antag-1, CHO parental Ca, OX1R antag-2, GPR7 antag)
COc1ccccc1-c1nnc2sc(-c3cc4ccccc4o3)nn12	GPR7 antag 18
CCOc1ccccc1CNc1ncnc2ccc(-c3c(C)noc3C)cc12	OX1R antag-2 33.1 (no result: GPR7 antag)
O=[N+]([O-])c1c(NCc2ccco2)ccc2nonc12	OX1R antag-2 68
CCOC(=O)C1=CCN(S(=O)(=O)c2cccc(Cl)c2)C1c1cccc(Br)c1 (centres undefined)	none (no result: OX1R antag-1, CHO parental Ca, OX1R antag-2, GPR7 antag)
Cc1ccc(NC(=O)N2CCOCC2)cc1NC(=O)N1CCOCC1	none (no result: OX1R antag-1, CHO parental Ca, OX1R antag-2, GPR7 antag)
Cc1c(NC(=O)C2CCCN2S(=O)(=O)c2cccc3nsnc23)cccc1C(=O)O (centres undefined)	OX1R antag-2 48.2
Cc1ccc(S(=O)(=O)N2CCN(c3nc(C)nc4sc(C)c(C)c34)CC2)cc1	GPR7 antag 14 (no result: OX1R antag-1, CHO parental Ca, GalR3 antag, OX1R antag-2)
Cc1cccc(C(=O)N=c2c(C#N)cc3c(=O)n4cccc(C)c4nc3n2Cc2ccco2)c1	none
O=C(NC(=S)NCCC1=CCCCC1)c1ccccc1Br	OX1R antag-2 65.1
O=C(/C=C(\Nc1ccc(Cl)c(Cl)c1)c1ccccc1)c1ccccc1	none (no result: OX1R antag-1, CHO parental Ca, OX1R antag-2, GPR7 antag)
Cc1cccc(NS(=O)(=O)c2nnc(NC(=O)c3ccc(C)c(C)c3)s2)c1	OX1R antag-2 52
COc1ccccc1C(=O)Nc1nnc(-c2ccc3c(c2)CCCC3)o1	OX1R antag-2 68
COc1cc(C2CC(=O)c3c([nH]c(C(=O)OCCOC(C)C)c3C)C2)cc(OC)c1OC (centres undefined)	CHO parental Ca 31, GPR7 antag 18
CC(C)(C)c1ccc(-c2cc(C(=O)NNC(=O)Nc3ccccc3)c3ccccc3n2)cc1	none
Clc1ccc(Nc2ccc(NCc3ccccc3)nn2)cc1	GPR7 antag 19
CCN(C(=O)CSc1nc2ccc([N+](=O)[O-])cc2s1)C1CCS(=O)(=O)C1 (centres undefined)	OX1R antag-2 68
COc1ccc(N/C(=C\C(=O)c2ccccc2)c2ccccc2)cc1OC	none (no result: OX1R antag-1, CHO parental Ca, OX1R antag-2, GPR7 antag)
O=C(Nc1ccccn1)c1ccc([N+](=O)[O-])o1	OX1R antag-2 72.3 (no result: GalR3 antag)
CN(C)CCCNc1cc(O)c2ncccc2c1	OX1R antag-2 45 (no result: GPR7 antag)
O=C(C1CCCN1S(=O)(=O)c1cccc2nsnc12)N1CCN(c2ccccc2)CC1 (centres undefined)	none (no result: GalR3 antag)
COC(=O)CC#C[C@H](C)[C@@H](NS(=O)(=O)c1ccc([N+](=O)[O-])cc1)C(C)(C)C	none (no result: OX1R antag-1, CHO parental Ca, OX1R antag-2, GPR7 antag)
COc1ccccc1C(=O)N1CCN(C(=O)[C@@H](Cc2ccccc2)NC(=O)[C@H]2O[C@@H](n3ccc(=O)[nH]c3=O)[C@H](O)[C@@H]2O)CC1	none (no result: OX1R antag-1, CHO parental Ca, OX1R antag-2, GPR7 antag)
CCc1ccccc1Oc1nc(NCc2ccccc2)nc2ccsc12	none (no result: OX1R antag-1, CHO parental Ca, OX1R antag-2, GPR7 antag)
COc1ccc(-c2cc(C(=O)Nc3cccc(S(=O)(=O)NCc4ccco4)c3)c3ccccc3n2)cc1OC	none
O=C(Nc1cccc([N+](=O)[O-])c1)c1ccncc1	OX1R antag-2 65.5
O=C(NCCCN1CCOCC1)c1sc2cc(Cl)ccc2c1Cl	none
Cc1cc(C(F)F)n2nc(C(=O)Nc3sc4c(c3C(N)=O)CCC4)nc2n1	OX1R antag-2 57.4
Cc1cc(C)cc(N2C(=O)CN(Cc3ccccc3)C2=S)c1	none
COC(=O)C1=C(C)N(Cc2ccccc2C(F)(F)F)C(=NCc2ccccc2C(F)(F)F)NC1c1ccc(C(F)(F)F)cc1 (centres undefined)	none (no result: OX1R antag-1, CHO parental Ca, OX1R antag-2, GPR7 antag)
Nc1cc(Oc2ccc(Cl)cc2Cl)nc(N)n1	none
CCC(C)NS(=O)(=O)c1ccc(NC(=O)c2cccs2)cc1 (centres undefined)	none
CC(=O)NCc1ccc(OCCCN2CCC(C(O)(c3ccccc3)c3ccccc3)CC2)cc1	none (no result: OX1R antag-1, CHO parental Ca, OX1R antag-2, GPR7 antag)
CN(C)C(=O)COC(=O)/C=C/c1ccccc1[N+](=O)[O-]	OX1R antag-2 39.4
CCOC(=O)C1CCCN(c2c(N3CCc4ccccc4C3)c(=O)c2=O)C1 (centres undefined)	GPR7 antag 22 (no result: OX1R antag-1, CHO parental Ca, GalR3 antag, OX1R antag-2)
NC(=O)c1c(NC(=O)c2ccc(F)cc2)sc2c1CCC2	OX1R antag-2 51.1
O=C(CSc1n[nH]c(=O)[nH]c1=O)c1ccccc1	none
CCCCN(Cc1ccco1)C(=O)C1CCCN(c2ncnc3c2nc2n3CCCCC2)C1 (centres undefined)	OX1R antag-2 39.7
CC1CCN(S(=O)(=O)c2ccc([N+](=O)[O-])cc2)CC1	none
Cc1ccc(NC(=O)CCl)cc1S(=O)(=O)N1CCCCCC1	none
Cc1cccc(CSC(Nc2ccc(F)cc2)=C(C#N)C#N)c1	CHO parental Ca 25.2
COc1ccc(C2NC(=S)N(Cc3ccc(Cl)cc3)C(C)=C2C(C)=O)cc1 (centres undefined)	none (no result: OX1R antag-1, CHO parental Ca, OX1R antag-2, GPR7 antag)
CC(C)COc1ccc(CNC(=S)NCc2ccccc2)cc1	none
COc1ccc(OC)c(S(=O)(=O)NCC2CCN(C(=O)C(=O)c3cc4ccccc4o3)CC2)c1	none (no result: OX1R antag-1, CHO parental Ca, OX1R antag-2, GPR7 antag)
CCc1sc(C(=O)N(CCOC)c2c(N)n(Cc3ccccc3)c(=O)[nH]c2=O)cc1C	none (no result: OX1R antag-1, CHO parental Ca, OX1R antag-2, GPR7 antag)
O=C(Nc1ccc(F)cc1)C1CCN(c2ncnc3c2nc2n3CCCCC2)CC1	CHO parental Ca 64.6
COc1ccc(/C=N/Nc2nnc(C)n2N)cc1OC(C)=O	OX1R antag-2 55.7
CCOC(=O)c1c(NC(=O)C2CCCN2S(=O)(=O)c2cccc3nsnc23)sc(C)c1C (centres undefined)	none (no result: OX1R antag-1, CHO parental Ca, OX1R antag-2, GPR7 antag)
COc1ccc(C)cc1NC(=O)c1nn(C)c(C(=O)Nc2cc(C)ccc2OC)c1[N+](=O)[O-]	OX1R antag-2 34
CN(C)CCCN1C(=O)c2cccc3c([N+](=O)[O-])ccc(c23)C1=O	OX1R antag-2 68.2
O=S1(=O)c2ccc(Br)cc2OC[C@H](c2ccccc2)N1Cc1ccccc1	none (no result: OX1R antag-1, CHO parental Ca, OX1R antag-2, GPR7 antag)
Cc1cccc(C)c1NC(=O)C1(C)CN(S(C)(=O)=O)CC(=O)N1Cc1ccc2c(c1)OCO2 (centres undefined)	none (no result: OX1R antag-1, CHO parental Ca, OX1R antag-2, GPR7 antag)
Cc1[nH]n(-c2ccccc2)c(=O)c1/C=N/N1C(=O)c2cccc3cccc(c23)C1=O	OX1R antag-2 74.1
CCCCN1CC(COCc2ccccc2)Oc2cccc(Oc3ccc(SC)c(C)c3)c2S1(=O)=O (centres undefined)	none (no result: OX1R antag-1, CHO parental Ca, OX1R antag-2, GPR7 antag)
